We go through 18 molecules from ChEMBL document CHEMBL1157567, “Design, synthesis, and evaluation of 2-methyl- and 2-amino-N-aryl-4,5-dihydrothiazolo[4,5-h]quinazolin-8-amines as ring-constrained 2-anilino-4-(thiazol-5-yl)pyrimidine cyclin-dependent kinase inhibitors” (J Med Chem, 2010).

The source made the active and inactive calls. The calls are words filed in the database; no cut-off is given here.

Usually Ki stands for a measure of affinity in units of concentration, obtained from inhibition or displacement. For orientation: IC50 means the concentration that inhibits the measured activity by half. A low value points to inhibition by little substance.

Experiment [1] deals with Cyclin-dependent kinase 7/ cyclin H (Homo sapiens, UniProt P50613). The experiment in a line: inhibition of CDK7/Cyclin H/MAT1. Type of experiment: protein-complex assay. The gist of the method: (§1)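 Kinase activity measured over 10-point dose-response curves to give IC50; apparent Ki derived from IC50 using the ATP Km of each kinase.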
Cyclin-dependent kinase 7/ cyclin H, sequence (P51946 whole entry): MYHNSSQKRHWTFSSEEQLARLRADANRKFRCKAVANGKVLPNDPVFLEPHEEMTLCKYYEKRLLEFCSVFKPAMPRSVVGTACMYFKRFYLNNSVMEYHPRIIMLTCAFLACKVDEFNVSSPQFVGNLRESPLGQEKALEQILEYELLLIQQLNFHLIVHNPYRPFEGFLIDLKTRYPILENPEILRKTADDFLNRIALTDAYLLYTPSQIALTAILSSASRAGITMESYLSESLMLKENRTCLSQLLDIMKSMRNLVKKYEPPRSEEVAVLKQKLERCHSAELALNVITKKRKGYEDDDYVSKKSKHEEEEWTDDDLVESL
Cyclin-dependent kinase 7/ cyclin H, sequence (P50613 whole entry): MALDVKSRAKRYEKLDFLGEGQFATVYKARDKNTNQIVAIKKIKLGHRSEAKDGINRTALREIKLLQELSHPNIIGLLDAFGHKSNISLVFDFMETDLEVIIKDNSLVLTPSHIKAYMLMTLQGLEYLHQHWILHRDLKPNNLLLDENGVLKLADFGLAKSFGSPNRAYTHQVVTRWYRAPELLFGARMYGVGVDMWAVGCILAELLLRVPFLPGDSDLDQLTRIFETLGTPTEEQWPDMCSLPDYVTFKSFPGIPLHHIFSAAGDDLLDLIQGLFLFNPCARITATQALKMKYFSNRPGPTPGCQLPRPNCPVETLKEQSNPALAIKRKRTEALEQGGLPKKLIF
Experiment [2] concerns the target Cyclin-dependent kinase 4/cyclin D1 (Homo sapiens, UniProt P11802). Description: inhibition of CDK4/Cyclin D1. Type of experiment: protein-complex assay. The gist of the method: as §1
For a further experiment, the target named is CDK9/cyclin T1 (Homo sapiens, UniProt P50750). The experiment in a line: inhibition of CDK9/CyclinT1. The format is protein-complex assay. The gist of the method:
as §1

Experiment [3] deals with Cyclin-dependent kinase 2/cyclin E1 (Homo sapiens, UniProt P24941). The experiment in a line: inhibition of CDK2/Cyclin E. Type of experiment: protein-complex assay. An outline of the steps: as §1
The target in experiment [4] is Cyclin-dependent kinase 1/cyclin B1 (Homo sapiens, UniProt P06493). The experiment in a line: inhibition of CDK1/Cyclin B. Type of experiment: protein-complex assay. An outline of the steps: as §1
Cyclin-dependent kinase 1/cyclin B1, sequence (P06493 whole entry): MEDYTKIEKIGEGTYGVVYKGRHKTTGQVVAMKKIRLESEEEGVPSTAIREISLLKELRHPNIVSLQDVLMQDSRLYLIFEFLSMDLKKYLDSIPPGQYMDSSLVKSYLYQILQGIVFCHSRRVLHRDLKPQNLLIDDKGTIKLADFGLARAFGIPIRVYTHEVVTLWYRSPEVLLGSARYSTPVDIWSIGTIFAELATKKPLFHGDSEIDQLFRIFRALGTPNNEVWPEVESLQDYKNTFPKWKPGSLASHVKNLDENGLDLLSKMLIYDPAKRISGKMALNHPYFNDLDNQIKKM
Cyclin-dependent kinase 1/cyclin B1, sequence (P14635 whole entry, further chain): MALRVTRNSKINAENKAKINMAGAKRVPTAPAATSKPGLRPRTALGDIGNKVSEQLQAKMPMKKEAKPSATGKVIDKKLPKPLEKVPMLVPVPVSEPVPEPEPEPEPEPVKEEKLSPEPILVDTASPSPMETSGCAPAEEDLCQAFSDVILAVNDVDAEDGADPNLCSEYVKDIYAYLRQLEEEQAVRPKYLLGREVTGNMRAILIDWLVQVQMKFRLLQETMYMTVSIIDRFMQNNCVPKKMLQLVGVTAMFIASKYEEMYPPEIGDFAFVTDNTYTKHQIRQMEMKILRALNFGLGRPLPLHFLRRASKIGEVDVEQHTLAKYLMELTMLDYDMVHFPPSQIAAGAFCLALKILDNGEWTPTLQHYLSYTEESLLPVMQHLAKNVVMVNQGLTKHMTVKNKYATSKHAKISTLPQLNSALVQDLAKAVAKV
For experiment [5], the target named is T1, Cyclin-dependent kinase (Homo sapiens) (UniProt P06493+P11802+P24941+Q00535+Q00534+P50613+Q00526+Q00536+Q07002+P49336+Q00537+P21127+Q96Q40+Q9BWU1+O94921+P50750+Q15131+Q14004+Q8IZL9+Q9NYV4). The experiment in a line: Inhibition of CDK in human A2780 cells assessed as reduction of RNAP2 phosphorylation at Ser2 site at 5 uM after 6 hrs by Western bloting. Type of experiment: cell-based. The gist of the method:
(§2)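 Total cell lysate protein (10 µg) resolved on reducing 4-12% gradient SDS-PAGE after 6 h treatment at 5 µM; probed for RNAP-II phospho-Ser2 and phospho-Ser5 CTD alongside total RNAP-II.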
Background: In western blotting, separated proteins are transferred to a membrane and probed.

Experiment [6] deals with WI-38. Description: Induction of apoptosis in human WI38 cells assessed as TUNEL-positive cells at 5 uM after 24 hrs by TUNEL assay-based flow cytometric analysis. Type of experiment: functional. An outline of the steps: (§3)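 Cells exposed 24 h to 5 µM compound or assay diluent alone; TUNEL labelling with flow cytometry, 10 000 cells collected; apoptotic (TUNEL-positive) fraction gated against DNA-content cell cycle stage.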
(In flow cytometry, cells or beads pass a laser one at a time.)

Experiment [7] concerns the target T1, Cyclin-dependent kinase (Homo sapiens). Description: Inhibition of CDK in human A2780 cells assessed as increase in p53 levels at 5 uM after 6 hrs by Western bloting. Type of experiment: cell-based.
The next experiment relates to HT-29. Description: Antiproliferative activity against human HT-29 cells after 72 hrs by MTT assay. The format is functional, cell-based. Particulars: HT-29, 72 h. The gist of the method:
(§4)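 MTT (thiazolyl blue tetrazolium) colorimetric viability read-out after 72 h continuous exposure of cultured cells to test compound.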
A general note: Tetrazolium dyes change colour on reduction, which living cells bring about.

A further experiment concerns A549. The experiment in a line: Antiproliferative activity against human A549 cells after 72 hrs by MTT assay. Type of experiment: functional, cell-based. Particulars: A549, 72 h. An outline of the steps:
as §4

Experiment [8] deals with WI-38. The experiment in a line: Induction of apoptosis in human WI38 cells assessed as caspase 3/7 activity at 2.5 uM after 24 hrs […]. Type of experiment: functional, cell-based. The gist of the method: (§5)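 Caspase-3/7 luminescent assay: 10 000 cells seeded per well, treated 24 h; detection reagent added directly at equal volume to medium, read after further 30 min at room temperature.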

Experiment [9] concerns A2780. Description: Induction of apoptosis in human A2780 cells assessed as caspase 3/7 activity at 2.5 uM after 24 hrs […]. The format is functional, cell-based. An outline of the steps: as §5
In another experiment the test system is SAOS-2. The experiment in a line: Antiproliferative activity against human Saos2 cells after 72 hrs by MTT assay. The format is functional, cell-based. Particulars: SAOS-2, 72 h. The gist of the method:
as §4

The target of experiment [10] is T1, Cyclin-dependent kinase (Homo sapiens). The experiment in a line: Inhibition of CDK in human A2780 cells assessed as reduction of pRb levels at 5 uM after 6 hrs by Western bloting. The format is cell-based.
The subject of the next experiment is HeLa. The experiment in a line: Antiproliferative activity against human HeLa cells after 72 hrs by MTT assay. Type of experiment: functional, cell-based. An outline of the steps: as §4
In experiment [11] the test system is A2780. Description: Induction of apoptosis in human A2780 cells assessed as TUNEL-positive cells at 5 uM after 24 hrs by TUNEL assay-based flow cytometric analysis. Type of experiment: functional. The gist of the method:
as §3

For experiment [12], the target named is T1, Cyclin-dependent kinase (Homo sapiens). Description: Inhibition of CDK in human A2780 cells assessed as reduction of RNAP2 phosphorylation at Ser5 site at 5 uM after 6 hrs by Western bloting. Type of experiment: cell-based. The gist of the method: as §2
Another experiment concerns MCF7. Description: Antiproliferative activity against human MCF7 cells after 72 hrs by MTT assay. The format is functional, cell-based. Conditions: MCF7, 72 h. An outline of the steps: as §4

CDK9/cyclin T1, sequence (O60563 whole entry): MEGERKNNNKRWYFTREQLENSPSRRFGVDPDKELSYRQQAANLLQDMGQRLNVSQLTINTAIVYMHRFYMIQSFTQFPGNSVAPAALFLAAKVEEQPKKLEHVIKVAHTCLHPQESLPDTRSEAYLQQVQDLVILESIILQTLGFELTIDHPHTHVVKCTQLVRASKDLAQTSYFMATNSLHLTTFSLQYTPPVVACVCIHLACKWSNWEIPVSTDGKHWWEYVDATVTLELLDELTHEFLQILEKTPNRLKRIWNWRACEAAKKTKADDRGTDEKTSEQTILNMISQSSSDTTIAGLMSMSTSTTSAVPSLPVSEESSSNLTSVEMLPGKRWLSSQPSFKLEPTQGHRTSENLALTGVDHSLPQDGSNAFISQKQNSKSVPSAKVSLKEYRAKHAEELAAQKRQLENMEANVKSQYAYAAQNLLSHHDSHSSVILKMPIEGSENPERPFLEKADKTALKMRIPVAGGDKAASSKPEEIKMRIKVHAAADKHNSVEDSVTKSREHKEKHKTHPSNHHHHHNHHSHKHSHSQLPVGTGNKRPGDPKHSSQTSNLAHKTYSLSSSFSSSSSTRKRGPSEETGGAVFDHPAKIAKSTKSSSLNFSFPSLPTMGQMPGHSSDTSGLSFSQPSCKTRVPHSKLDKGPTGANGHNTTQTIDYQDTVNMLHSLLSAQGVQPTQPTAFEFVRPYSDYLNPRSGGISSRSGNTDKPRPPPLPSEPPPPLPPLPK
CDK9/cyclin T1, sequence (P50750 whole entry): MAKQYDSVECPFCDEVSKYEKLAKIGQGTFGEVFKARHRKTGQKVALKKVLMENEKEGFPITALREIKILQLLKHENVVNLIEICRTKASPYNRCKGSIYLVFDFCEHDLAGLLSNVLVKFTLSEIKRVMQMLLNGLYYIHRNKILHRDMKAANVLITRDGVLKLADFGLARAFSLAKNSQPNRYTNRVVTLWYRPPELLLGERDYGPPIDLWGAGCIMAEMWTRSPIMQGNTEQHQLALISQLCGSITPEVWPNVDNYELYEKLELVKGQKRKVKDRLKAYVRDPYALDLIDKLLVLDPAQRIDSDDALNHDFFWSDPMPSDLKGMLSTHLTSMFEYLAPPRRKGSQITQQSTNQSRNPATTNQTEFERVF
Cyclin-dependent kinase 4/cyclin D1, sequence (P11802 whole entry): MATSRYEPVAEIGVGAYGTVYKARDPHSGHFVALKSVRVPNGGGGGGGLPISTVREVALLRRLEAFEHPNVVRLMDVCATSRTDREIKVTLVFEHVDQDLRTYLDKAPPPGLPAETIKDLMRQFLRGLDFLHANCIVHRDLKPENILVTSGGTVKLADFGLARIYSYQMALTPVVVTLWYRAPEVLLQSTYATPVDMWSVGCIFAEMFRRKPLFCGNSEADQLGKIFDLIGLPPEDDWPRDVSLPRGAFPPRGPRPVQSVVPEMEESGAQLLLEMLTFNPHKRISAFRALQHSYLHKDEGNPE
Cyclin-dependent kinase 4/cyclin D1, sequence (P24385 whole entry, further chain): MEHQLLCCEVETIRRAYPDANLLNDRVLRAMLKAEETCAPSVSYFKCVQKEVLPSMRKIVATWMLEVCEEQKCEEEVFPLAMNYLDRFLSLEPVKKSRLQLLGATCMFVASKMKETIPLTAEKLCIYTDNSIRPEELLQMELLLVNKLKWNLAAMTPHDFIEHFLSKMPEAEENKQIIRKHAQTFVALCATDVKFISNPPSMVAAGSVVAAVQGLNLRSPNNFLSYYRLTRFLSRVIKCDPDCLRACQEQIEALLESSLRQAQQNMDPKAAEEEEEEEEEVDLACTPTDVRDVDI

Consider `Cc1nc2c(s1)-c1nc(Nc3ccccc3)ncc1CC2`, for which the inhibition constant (Ki) was found to be 2200 nM in experiment [1]; 900 nM in [2]; 260 nM at CDK9/cyclin T1; 1 nM in [3]; 750 nM in experiment [4].

In the case of `COc1ccc(Nc2ncc3c(n2)-c2sc(C)nc2CC3)cn1`, the Ki in [1] came to 1100 nM; in experiment [2] it was 120 nM; at CDK9/cyclin T1 it was 1000 nM; in experiment [3] it was 49 nM; in experiment [4] it was 78 nM.

On to `Cc1nc2c(s1)-c1nc(Nc3ccc(C(F)(F)F)cc3)ncc1CC2`, for which the Ki in experiment [1] is > 10000 nM; in experiment [2], 4900 nM; at CDK9/cyclin T1 it was 1900 nM; in [3], 160 nM; in experiment [4], 960 nM.

Consider `Cc1nc2c(s1)-c1nc(Nc3ccc(Cl)nc3)ncc1CC2`, for which the Ki was found to be 1400 nM in experiment [1]; 40 nM in experiment [2]; 1200 nM at CDK9/cyclin T1; 25 nM in experiment [3]; 19 nM in experiment [4].

On to `Cc1nc2c(s1)-c1nc(Nc3ccc([N+](=O)[O-])cc3)ncc1CC2`, for which the Ki in experiment [1] was 4800 nM; in experiment [2], > 10000 nM; on CDK9/cyclin T1, 140 nM; in [3], 130 nM; in experiment [4], 310 nM.

As for `Cc1nc2ccc3cnc(N(C)c4cccc([N+](=O)[O-])c4)nc3c2s1`, the Ki was > 10000 nM in [1]; > 10000 nM in experiment [2]; > 10000 nM at CDK9/cyclin T1; 1600 nM in [3]; 7500 nM in [4].

Consider `Cc1nc2c(s1)-c1nc(N(C)c3cccc([N+](=O)[O-])c3)ncc1CC2`, for which the Ki in [1] is 1800 nM; in experiment [2] it was > 10000 nM; on CDK9/cyclin T1, 12000 nM; in experiment [3], 590 nM; in experiment [4], 2700 nM.

Consider `Nc1nc2c(s1)-c1nc(Nc3ccccc3)ncc1CC2`, for which the Ki in experiment [1] is 1200 nM; in experiment [2], 330 nM; at CDK9/cyclin T1, 110 nM; in [3] it was 88 nM; in [4] it was 630 nM.

As to `Cc1nc2c(s1)-c1nc(Nc3ccc(N4CCOCC4)cc3)ncc1CC2`, the inhibition constant (Ki) was 1000 nM in [1]; > 10000 nM in experiment [2]; 640 nM at CDK9/cyclin T1; 200 nM in experiment [3]; 15000 nM in [4].

Regarding `Nc1nc2c(s1)-c1nc(Nc3cccc([N+](=O)[O-])c3)ncc1CC2`, the Ki in [1] stood at 140 nM; in [2] it was 130 nM; at CDK9/cyclin T1, 3 nM; in [3], 1 nM; in experiment [4] it was 18 nM.

Consider `Cc1nc2c(s1)-c1nc(Nc3ccc(O)cc3)ncc1CC2`, for which the Ki in experiment [1] was determined as 300 nM; in experiment [2] it was 540 nM; on CDK9/cyclin T1, 490 nM; in experiment [3], 1 nM; in experiment [4] it was 200 nM.

Consider `Cc1nc2c(s1)-c1nc(N)ncc1CC2`, for which the inhibition constant (Ki) (in experiment [1]; in [2]; on CDK9/cyclin T1; in [3]; in experiment [4]) was > 10000 nM in each case.

As for `Cc1nc2ccc3cnc(Nc4ccccc4)nc3c2s1`, the inhibitory constant (Ki) is > 10000 nM in experiment [1]; 2700 nM in experiment [2]; > 10000 nM at CDK9/cyclin T1; 24 nM in [3]; 1700 nM in [4].

Regarding `CN(C)c1ccc(Nc2ncc3c(n2)-c2sc(N)nc2CC3)cc1`, the Ki was 500 nM in experiment [1]; 470 nM in experiment [2]; 160 nM at CDK9/cyclin T1; 31 nM in experiment [3]; 98 nM in [4].

Consider `Cc1nc2c(s1)-c1nc(Nc3ccc(N(C)C)cc3)ncc1CC2`, for which the inhibition constant Ki in [1] is 60 nM; in experiment [2] it was 37 nM; on CDK9/cyclin T1, 640 nM; in experiment [3], 10 nM; in experiment [4], 2500 nM.

On to `Cc1nc2c(s1)-c1nc(Nc3cccc(O)c3)ncc1CC2`, for which the inhibition constant Ki in [1] worked out at 53 nM; in experiment [2] it was 580 nM; on CDK9/cyclin T1, 32 nM; in experiment [3], 11 nM; in [4], 360 nM.

Regarding `COC(=O)c1ccc(Nc2ncc3c(n2)-c2sc(C)nc2CC3)cc1`, the Ki came to 6300 nM in experiment [1]; 2400 nM in experiment [2]; 670 nM on CDK9/cyclin T1; 920 nM in [3]; 700 nM in experiment [4].

On to `Cc1nc2c(s1)-c1nc(Nc3cccc([N+](=O)[O-])c3)ncc1CC2`, for which the outcome (in experiment [5]; in [7]; with A2780 [9]; in experiment [10]; in experiment [12]) was Active. Besides, the Activity was 0.7% in the experiment on WI-38 [6] and 20% in the experiment on A2780 [11]. Moreover, the inhibition constant Ki in [1] came to 790 nM; in experiment [2], 2000 nM; on CDK9/cyclin T1, 2 nM; in [3], 23 nM; in experiment [4] it was 320 nM. Also, the half-inhibitory concentration (IC50) is 1400 nM in the experiment with HT-29; 690 nM in the experiment with A549; 1200 nM in the experiment on SAOS-2; 1100 nM with HeLa; 1700 nM in the experiment with MCF7. Moreover, in the experiment on WI-38 [8], the outcome was inactive.
